# Experimental data pooled from the literature.
# Lines come from different studies, so protocols differ.
# EGFR L858R: Epidermal growth factor receptor (EGFR, Homo sapiens, UniProt P00533, L858R)
# EGFR del752-759: Epidermal growth factor receptor (EGFR, Homo sapiens, UniProt P00533, del752-759)
# EGFR T790M: Epidermal growth factor receptor (EGFR, Homo sapiens, UniProt P00533, T790M)
# EGFR: Epidermal growth factor receptor (EGFR, Homo sapiens, UniProt P00533)
# EGFR L861Q: Epidermal growth factor receptor (EGFR, Homo sapiens, UniProt P00533, L861Q)
# EGFR del746-750: Epidermal growth factor receptor (EGFR, Homo sapiens, UniProt P00533, del746-750)
# EGFR A750P/del747-749: Epidermal growth factor receptor (EGFR, Homo sapiens, UniProt P00533, A750P/del747-749)
# EGFR L858R/T790M: Epidermal growth factor receptor (EGFR, Homo sapiens, UniProt P00533, L858R/T790M)
SMILES,target,effect on,method,concentration,remaining binding [%]
Nc1ncc2c(n1)-c1c([nH]c3ccc(C#CC4CC4)cc13)CCCC2,EGFR L858R,binding,competition with immobilised ligand,1 µM,100
F[C@@H]1CCN(c2nccc(-c3cnn4ncccc34)n2)C1,EGFR del752-759,binding,,1 µM,100
C[C@H](c1ccnc(Nc2nc3ccc(-c4cc(N(C)C)ncn4)cc3[nH]2)c1)N1CCN(C(=O)CC(F)(F)F)CC1,"Epidermal growth factor receptor (EGFR, Homo sapiens, UniProt P00533, del747-752/P753S)",cell-free assay,competition with immobilised ligand,0.1 µM,69
C[C@@H]1CCN(c2nccc(-c3cnn4ncccc34)n2)C1,EGFR T790M,binding,,1 µM,79
Nc1cnc(N2CCc3cc(S(=O)(=O)Nc4c(F)cc(Cl)cc4F)cc(N4CCCC4=O)c32)nc1,EGFR,cell-free assay,competition with immobilised ligand,1 µM,82
CN(C)c1nccc(-c2cnc3ncccn23)n1,EGFR L861Q,binding,,1 µM,90
O=C(c1ccc(Nc2ncc(Cl)c(-c3ccc(Cl)s3)n2)cc1)N1CCC(N2CCCC2)CC1,EGFR del746-750,binding,competition with immobilised ligand,1 µM,90
O=C(NCC1CCOCC1)c1n[nH]cc1NC(=O)c1c(F)cccc1F,EGFR del746-750,binding,competition with immobilised ligand,1 µM,100
COc1cnc(Nc2cccc(S(N)(=O)=O)c2)nc1N1CCN(c2ccccc2)CC1,EGFR del746-750,binding,competition with immobilised ligand,1 µM,90
O=C(NCCCN1CCOCC1)c1ccc(Nc2nccc(-c3cc4ccccc4s3)n2)cc1,EGFR L861Q,binding,competition with immobilised ligand,1 µM,99
CN(C)c1ncc(F)c(-c2cnn3ncccc23)n1,EGFR del746-750,binding,,1 µM,100
c1ccc(N2CCN(Cc3nc4ccccc4[nH]3)CC2)nc1,EGFR A750P/del747-749,cell-free assay,competition with immobilised ligand,1 µM,100
O=C(Nc1c[nH]nc1C(=O)NC1CCNCC1)c1cc(F)cc(F)c1,EGFR L858R,binding,competition with immobilised ligand,1 µM,90
COc1cnc(Nc2cccc(S(N)(=O)=O)c2)nc1N1CCN(c2ccccc2)C(=O)C1,EGFR L858R,binding,competition with immobilised ligand,1 µM,100
O=C(NC[C@@H]1[C@H]2CN(C(=O)OCc3cc(C(F)(F)F)cc(C(F)(F)F)c3)C[C@@H]12)c1ccc2[nH]nnc2c1,EGFR L858R/T790M,cell-free assay,competition with immobilised ligand,1 µM,80
O=C(NCCCN1CCOCC1)c1ccc(Nc2ncc(Cl)c(-c3ccc(Cl)s3)n2)cc1,EGFR,binding,competition with immobilised ligand,1 µM,89
c1cncc(-c2cccc(Nc3nccc(NC4CCCCC4)n3)c2)c1,EGFR L858R/T790M,binding,competition with immobilised ligand,10 µM,29
COc1ccnn2ncc(-c3ccnc(N(C)C)n3)c12,"Epidermal growth factor receptor (EGFR, Homo sapiens, UniProt P00533, G719S)",binding,,1 µM,96
O=C(N[C@H]1CCCCC/C=C\C2C[C@@]2(C(=O)O)NC(=O)[C@@H]2C[C@@H](Oc3ccncc3)CN2C1=O)OC1CCCC1 (stereo partly shown),EGFR del746-750,cell-free assay,competition with immobilised ligand,1 µM,78
O=C(c1ccc(Nc2nccc(-c3cc4ccccc4s3)n2)cc1)N1CCC(N2CCCC2)CC1,EGFR A750P/del747-749,binding,competition with immobilised ligand,1 µM,100
N[C@@H]1CCN(c2nccc(-c3cnn4ncccc34)n2)C1,EGFR T790M,binding,,1 µM,100
Cc1c(C(=O)O)cc(-c2ccc(C3CCNCC3)cc2)c2ccc(-c3ccc(C(F)(F)F)cc3)cc12,EGFR L861Q,cell-free assay,competition with immobilised ligand,1 µM,100
CCN1CCN(Cc2ccc(C(=O)Nc3ccc(C)c(Oc4ccc5c(c4)CC(=O)N5)c3)cc2C(F)(F)F)CC1,"Epidermal growth factor receptor (EGFR, Homo sapiens, UniProt P00533, G719C)",binding,competition with immobilised ligand,1 µM,100
CC(C)CC(=O)N1CCc2nc(-c3ccc(Br)cc3)nc(N(C)Cc3ccccc3)c2C1,EGFR del746-750,cell-free assay,competition with immobilised ligand,0.1 µM,100
CNC(=O)[C@@H]1CC[C@@H](n2c(-c3ccc4cnccc4c3)nc3ccc(C(=O)NCc4cccc(C(N)=O)c4)cc32)C1,EGFR del752-759,binding,competition with immobilised ligand,1 µM,91
CC1CCCN1c1nccc(-c2cnn3ncccc23)n1 (stereo not shown),EGFR L858R,binding,,1 µM,100
CO[C@@H](C)c1c(Nc2ccc([C@H](N(C)C(=O)C3CCS(=O)(=O)CC3)C(F)(F)F)cc2)cnc2cc(Cl)nn12,EGFR T790M,cell-free assay,competition with immobilised ligand,1 µM,90
Cc1cnc(Nc2ccc(C(=O)N3CCC(N4CCCC4)CC3)cc2)nc1-c1cc2ccccc2s1,EGFR del752-759,binding,competition with immobilised ligand,1 µM,84
